Calls of active or inactive are those of the source. No cut-off for these calls is given here.
Legend:
SW-620 [1] = assay: Decrease of Cdk2 expression in human SW620 cells after 24 hrs by immunoblotting; assay type: functional, cell-based
Procedure, shortened: (§1)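 HCT-116 or SW-620 cells exposed to 0–10 μM for 24 h. Cells lysed in Tris/NaCl/EDTA/1% Triton X-100 buffer with protease and phosphatase inhibitors at 4 °C, protein measured by BCA. Lysates run on 10–12.5% SDS-PAGE and immunoblotted, ECL detection. Cdk2, cyclin A and cyclin E antibodies used at 1:500; β-actin as loading control.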

HCT-116 [2] = assay: Cell cycle arrest in human HCT116 cells assessed as accumulation at G0/G1 phase at 5 uM after 48 hrs using propidium iodide staining by flow cytometry (reference value: 56.7 +/- 1.9%); assay type: functional
SW-620 [3] = assay: Decrease of cyclin E expression in human SW620 cells after 24 hrs by immunoblotting; assay type: functional, cell-based; procedure, shortened: as §1
HCT-116 [4] = assay: Cell cycle arrest in human HCT116 cells assessed as accumulation at S phase at 0.5 uM after 48 hrs using propidium iodide staining by flow cytometry (reference value: 36.3 +/- 1.7%); assay type: functional
SW-620 [5] = assay: Cell cycle arrest in human SW620 cells assessed as accumulation at G0/G1 phase at 0.5 uM after 48 hrs using propidium iodide staining by flow cytometry (reference value: 47.8 +/- 1.2%); assay type: functional
SW-620 [6] = assay: Cytotoxicity against human SW620 cells assessed as cell death at 2 uM after 48 hrs; assay type: functional, cell-based
Procedure, shortened: (§2)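 Cells seeded at 10^5 per well in RPMI 1640/10% FBS at 37 °C. Subconfluent cells exposed to 0, 0.1, 0.5, 1, 2, 5 or 10 μM for 48 h, or to 10 μM for 24, 48 and 72 h; ethanol vehicle, at most 0.01% v/v final. Cells trypsinized and counted by hemocytometer. Viability as % of control, means ± SD, three experiments in triplicate.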

HCT-116 [7] = assay: Cell cycle arrest in human HCT116 cells assessed as accumulation at S phase at 10 uM after 48 hrs using propidium iodide staining by flow cytometry (reference value: 36.3 +/- 1.7%); assay type: functional
SW-620 [8] = assay: Induction of apoptosis in human SW620 cells at 5 uM after 48 hrs using Annexin V-FITC and propidium iodide staining by flow cytometry (reference value: 3.8 +/- 2.1%); assay type: functional
Procedure, shortened: (§3)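 Subconfluent cells in RPMI 1640 + 10% FBS treated with 0–10 μM for 48 h. Harvested cells incubated 10 min with FITC-annexin V/PI, then analysed by flow cytometry (488/525 nm for annexin V-FITC, 488/675 nm for PI). Reported as % apoptotic cells, means ± SD of three experiments in triplicate.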

HCT-116 [9] = assay: Cytotoxicity against human HCT116 cells assessed as inhibition of cell viability at 10 uM after 24 hrs; conditions: HCT-116, 24 h
HCT-116 [10] = assay: Induction of apoptosis in human HCT116 cells assessed as increase of Bax protein expression after 24 hrs by immunoblotting; assay type: functional, cell-based
Procedure, shortened: (§4)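 HCT-116 or SW-620 cells treated with 0–10 μM for 24 h, lysed, and run on 15% SDS-PAGE immunoblots. Probed for Bcl-2 (1:1000), Bax (1:500), caspase-9/-3 and their cleaved forms (1:1000), and β-actin (1:1000). Bands quantified by densitometry; means ± SD of three experiments in duplicate.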

HCT-116 [11] = assay: Induction of apoptosis in human HCT116 cells at 10 uM after 48 hrs using Annexin V-FITC and propidium iodide staining by flow cytometry (reference value: 7.6 +/- 3%); assay type: functional; procedure, shortened: as §3
SW-620 [12] = assay: Cell cycle arrest in human SW620 cells assessed as accumulation at G0/G1 phase at 5 uM after 48 hrs using propidium iodide staining by flow cytometry (reference value: 47.8 +/- 1.2%); assay type: functional
HCT-116 [13] = assay: Cytotoxicity against human HCT116 cells at 0.1 to 10 uM; assay type: functional, cell-based; conditions: TDE = time-dependent effect; procedure, shortened: as §2
HCT-116 [14] = assay: Cell cycle arrest in human HCT116 cells assessed as accumulation at G0/G1 phase at 0.1 uM after 48 hrs using propidium iodide staining by flow cytometry (reference value: 56.7 +/- 1.9%); assay type: functional
SW-620 [15] = assay: Cell cycle arrest in human SW620 cells assessed as accumulation at G2/M phase at 2 uM after 48 hrs using propidium iodide staining by flow cytometry (reference value: 9.1 +/- 0.3%); assay type: functional
HCT-116 [16] = assay: Cytotoxicity against human HCT116 cells assessed as cell viability at 10 uM after 48 to 72 hrs; assay type: functional, cell-based; procedure, shortened: as §2
SW-620 [17] = assay: Cell cycle arrest in human SW620 cells assessed as accumulation at G0/G1 phase at 10 uM after 48 hrs using propidium iodide staining by flow cytometry (reference value: 47.8 +/- 1.2%); assay type: functional
HCT-116 [18] = assay: Cell cycle arrest in human HCT116 cells assessed as accumulation at G2/M phase at 5 uM after 48 hrs using propidium iodide staining by flow cytometry (reference value: 7.1 +/- 0.3%); assay type: functional
SW-620 [19] = assay: Cell cycle arrest in human SW620 cells assessed as accumulation at G2/M phase at 10 uM after 48 hrs using propidium iodide staining by flow cytometry (reference value: 9.1 +/- 0.3%); assay type: functional
SW-620 [20] = assay: Induction of apoptosis in human SW620 cells assessed as increase of expression of cleaved caspase-9 and caspase-3 after 24 hrs by immunoblotting; assay type: functional, cell-based; procedure, shortened: as §4
HCT-116 [21] = assay: Cell cycle arrest in human HCT116 cells assessed as accumulation at G2/M phase at 1 uM after 48 hrs using propidium iodide staining by flow cytometry (reference value: 7.1 +/- 0.3%); assay type: functional
SW-620 [22] = assay: Cell cycle arrest in human SW620 cells assessed as accumulation at S phase at 5 uM after 48 hrs using propidium iodide staining by flow cytometry (reference value: 43.1 +/- 1%); assay type: functional
SW-620 [23] = assay: Cell cycle arrest in human SW620 cells assessed as accumulation at S phase at 1 uM after 48 hrs using propidium iodide staining by flow cytometry (reference value: 43.1 +/- 1%); assay type: functional
HCT-116 [24] = assay: Decrease of cyclin E expression in human HCT116 cells after 24 hrs by immunoblotting; assay type: functional, cell-based; procedure, shortened: as §1
HCT-116 [25] = assay: Induction of apoptosis in human HCT116 cells assessed as reduction of Bcl-2 protein expression at 0.1 to 10 uM after 24 hrs by immunoblotting; assay type: functional, cell-based; procedure, shortened: as §4
SW-620 [26] = assay: Cell cycle arrest in human SW620 cells assessed as accumulation at S phase at 2 uM after 48 hrs using propidium iodide staining by flow cytometry (reference value: 43.1 +/- 1%); assay type: functional
HCT-116 [27] = assay: Induction of apoptosis in human HCT116 cells at 5 uM after 48 hrs using Annexin V-FITC and propidium iodide staining by flow cytometry (reference value: 7.6 +/- 3%); assay type: functional; procedure, shortened: as §3
SW-620 [28] = assay: Effect on p57 expression in p53 deficient human SW620 cells at 0.5 to 10 uM after 24 hrs by immunoblotting; assay type: functional, cell-based
SW-620 [29] = assay: Increase of p21 expression in human SW620 cells at 0.5 to 10 uM after 24 hrs by immunoblotting; assay type: functional, cell-based
Procedure, shortened: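 HCT-116 or SW-620 cells treated with 0–10 μM for 24 h. Lysates probed for p21 by SDS-PAGE immunoblotting with ECL detection; β-actin as loading control.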

**Q.** How did the Activity (SW-620 [1]) turn out when `CC(C)c1cccc(=O)c(O)c1` [HINOKITIOL] was run?
**A.** Dose-dependent effect

**Q.** And the Activity (HCT-116 [2])?
**A.** 44.6%

**Q.** And the Activity (SW-620 [3])?
**A.** Dose-dependent effect

**Q.** And the Activity (HCT-116 [4])?
**A.** 35.4%

**Q.** And the Activity (SW-620 [5])?
**A.** 48.3%

**Q.** What about the Activity (SW-620 [6]) of the same compound?
**A.** Active

**Q.** What about the Activity (HCT-116 [7]) of the same compound?
**A.** 53.8%

**Q.** What about the Activity (SW-620 [8]) of the same compound?
**A.** 53.1%

**Q.** What about the inhibition of viability at 10 µM (HCT-116 [9]) of the same compound?
**A.** 27%

**Q.** And the Activity (HCT-116 [10])?
**A.** Dose-dependent effect

**Q.** And the Activity (HCT-116 [11])?
**A.** 24.7%

**Q.** What about the Activity (SW-620 [12]) of the same compound?
**A.** 40.8%

**Q.** And the Activity (HCT-116 [13])?
**A.** tde

**Q.** And the Activity (HCT-116 [14])?
**A.** 58.1%

**Q.** What about the Activity (SW-620 [15]) of the same compound?
**A.** 4.5%

**Q.** And the Activity (HCT-116 [16])?
**A.** Active

**Q.** And the Activity (SW-620 [17])?
**A.** 11.5%

**Q.** And the Activity (HCT-116 [18])?
**A.** 11.9%

**Q.** What about the Activity (SW-620 [19]) of the same compound?
**A.** 1.5%

**Q.** What about the Activity (SW-620 [20]) of the same compound?
**A.** Dose-dependent effect

**Q.** What about the Activity (HCT-116 [21]) of the same compound?
**A.** 7.7%

**Q.** What about the Activity (SW-620 [22]) of the same compound?
**A.** 51.9%

**Q.** What about the Activity (SW-620 [23]) of the same compound?
**A.** 47.7%

**Q.** And the Activity (HCT-116 [24])?
**A.** Dose-dependent effect

**Q.** And the Activity (HCT-116 [25])?
**A.** Active

**Q.** And the Activity (SW-620 [26])?
**A.** 52.4%

**Q.** What about the Activity (HCT-116 [27]) of the same compound?
**A.** 15.6%

**Q.** And the Activity (SW-620 [28])?
**A.** inactive

**Q.** And the Activity (SW-620 [29])?
**A.** Active
